Measurements taken from ChEMBL document CHEMBL1134624, “Potent and selective ET-A antagonists. 1. Syntheses and structure-activity relationships of N-(6-(2-(aryloxy)ethoxy)-4-pyrimidinyl)sulfonamide derivatives” (J Med Chem, 2001).

Experiments:
Endothelin-1 receptor = target: T1, Endothelin-1 receptor (Sus scrofa, UniProt Q29010); assay: In vitro inhibition of [125I]ET1 binding to Endothelin A receptor in porcine aortic membrane from endothelial cells; type: cell membranes; settings: in the assay text read “with endothelium removed” for “from endothelial cells”
T1 sequence (Q29010 whole entry): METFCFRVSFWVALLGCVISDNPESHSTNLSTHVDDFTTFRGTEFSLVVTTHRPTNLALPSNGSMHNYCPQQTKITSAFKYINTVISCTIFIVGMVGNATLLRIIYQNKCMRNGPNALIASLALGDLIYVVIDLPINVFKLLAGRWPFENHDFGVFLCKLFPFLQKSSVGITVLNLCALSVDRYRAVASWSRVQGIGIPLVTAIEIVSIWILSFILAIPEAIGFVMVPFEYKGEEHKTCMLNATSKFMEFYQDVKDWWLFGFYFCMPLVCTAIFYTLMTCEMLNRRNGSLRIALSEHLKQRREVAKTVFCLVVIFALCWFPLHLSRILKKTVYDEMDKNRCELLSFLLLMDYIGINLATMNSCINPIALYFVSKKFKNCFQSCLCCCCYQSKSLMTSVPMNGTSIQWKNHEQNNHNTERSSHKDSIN
Method in brief: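 Endothelium-free porcine aorta homogenized in 10 mM MOPS (pH 7.4) with 20% sucrose. Membranes spun 1000g 15 min, then supernatant 90000g 45 min, and resuspended in 5 mM HEPES-Tris. Incubated with 20 pM final 125I-ET-1 and graded compound concentrations in 50 mM Tris-HCl pH 7.4, 0.1% BSA, protease inhibitors, EDTA, 2 h at 25 °C. Filtered, washed, gamma-counted.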

[1] = target: T2, Endothelin receptor type B (Homo sapiens, UniProt P24530); assay: In vitro for specific binding of [125I]ET1 to GHcell expressed in Endothelin B receptor
T2 sequence (P24530 whole entry): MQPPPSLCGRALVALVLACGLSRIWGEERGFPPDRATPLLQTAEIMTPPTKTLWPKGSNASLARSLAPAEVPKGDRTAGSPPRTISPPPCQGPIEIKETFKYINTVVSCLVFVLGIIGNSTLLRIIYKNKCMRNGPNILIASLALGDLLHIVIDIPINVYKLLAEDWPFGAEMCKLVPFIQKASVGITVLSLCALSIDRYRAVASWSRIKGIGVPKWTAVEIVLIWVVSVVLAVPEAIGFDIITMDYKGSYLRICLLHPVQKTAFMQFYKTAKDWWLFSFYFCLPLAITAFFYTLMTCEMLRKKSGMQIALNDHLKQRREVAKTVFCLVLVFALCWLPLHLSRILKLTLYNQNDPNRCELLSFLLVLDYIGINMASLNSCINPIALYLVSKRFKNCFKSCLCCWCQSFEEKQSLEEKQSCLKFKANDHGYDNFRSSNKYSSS

Row | SMILES | IC50 (Endothelin-1 receptor) [nM] | IC50 [1] [nM]
1 | COc1cccc(Oc2c(NS(=O)(=O)c3ccc(C(C)(C)C)cc3)ncnc2OCCOc2ccccc2)c1 | 65 | 
2 | COc1ccc(S(=O)(=O)Nc2ncnc(OCCOc3ncc(Br)cn3)c2-c2ccc(C)cc2)cc1 | 0.76 | 
3 | Cc1ccc(-c2c(NS(=O)(=O)c3ccc4ccccc4c3)ncnc2OCCOc2ncc(Br)cn2)cc1 | 1 | 
4 | CSc1cnc(OCCOc2ncnc(NS(=O)(=O)c3ccc(C(C)(C)C)cc3)c2-c2ccc(C)s2)nc1 | 0.16 | 
5 | COc1ccccc1Oc1c(NS(=O)(=O)c2ccc(C(C)(C)C)cc2)ncnc1OCCOc1ncc(Br)cn1 | 0.0039 | 
6 | COc1ccc(S(=O)(=O)Nc2ncnc(OCCOc3ncc(Br)cn3)c2-c2ccc(C)cc2)cc1OC | 0.64 | 
7 | CSc1cnc(OCCOc2ncnc(NS(=O)(=O)c3ccc(C(C)(C)C)cc3)c2-c2ccco2)nc1 | 2.9 | 
8 | Cc1ccc(-c2c(NS(=O)(=O)c3ccc(C(C)(C)C)cc3)ncnc2OCCOc2ncc(Br)cn2)cc1 [listing 1 of 2 here] | < 0.001 | 
9 | COc1cnc(OCCOc2ncnc(NS(=O)(=O)c3ccc(C(C)(C)C)cc3)c2-c2ccc(C)cc2)nc1 [listing 1 of 2 here] | 0.0017 | 
10 | COc1cccc(Oc2c(NS(=O)(=O)c3ccc(C(C)(C)C)cc3)ncnc2OCCOc2cccnn2)c1 | 51.4 | 
11 | COc1cccc(Oc2c(NS(=O)(=O)c3ccc(C(C)(C)C)cc3)ncnc2OCCOc2nccc(C)n2)c1 | 39.4 | 
12 | COc1cccc(Oc2c(NS(=O)(=O)c3ccc(C(C)(C)C)cc3)ncnc2OCCOc2ccccn2)c1 | 8.8 | 
13 | COc1cccc(Oc2c(NS(=O)(=O)c3ccc(C(C)(C)C)cc3)ncnc2OCCOc2ncccn2)c1 | 1.9 | 
14 | COc1cnc(OCCOc2ncnc(NS(=O)(=O)c3ccc(C(C)(C)C)cc3)c2Oc2cccc(OC)c2)nc1 | 0.015 | 
15 | COc1ccccc1Oc1c(NS(=O)(=O)c2ccc(C(C)(C)C)cc2)ncnc1OCCOc1ncc(SC)cn1 | 0.37 | 
16 | Cc1ccc(-c2c(NS(=O)(=O)c3cccs3)ncnc2OCCOc2ncc(Br)cn2)cc1 | 3.1 | 
17 | COc1cccc(Oc2c(NS(=O)(=O)c3ccc(C(C)(C)C)cc3)ncnc2OCCOc2ncc(Br)cn2)c1 | 0.051 | 
18 | COc1cccc(Oc2c(NS(=O)(=O)c3ccc(C(C)(C)C)cc3)ncnc2OCCOc2cnc3ccccc3n2)c1 | 45.4 | 
19 | CSc1cnc(OCCOc2ncnc(NS(=O)(=O)c3ccc(C(C)(C)C)cc3)c2-c2ccc(C(F)(F)F)cc2)nc1 | 0.0017 | 
20 | COc1cccc(Oc2c(NS(=O)(=O)c3ccc(C(C)(C)C)cc3)ncnc2OCCOc2ncc(C)cn2)c1 | 0.86 | 
21 | COc1cccc(Oc2c(NS(=O)(=O)c3ccc(C(C)(C)C)cc3)ncnc2OCCOc2ncc(Cl)cn2)c1 | 0.059 | 
22 | COCCOc1ncnc(NS(=O)(=O)c2ccc(C(C)(C)C)cc2)c1Oc1cccc(OC)c1 | 92 | 

Row | SMILES | IC50 (Endothelin-1 receptor) [nM] | IC50 [1] [nM]
23 | Cc1ccc(-c2c(NS(=O)(=O)c3ccc(C(F)(F)F)cc3)ncnc2OCCOc2ncc(Br)cn2)cc1 | 1.4 | 
24 | COc1cccc(Oc2c(NS(=O)(=O)c3ccc(C(C)(C)C)cc3)ncnc2OCCNc2ncccn2)c1 | > 100 | 
25 | CSc1cnc(OCCOc2ncnc(NS(=O)(=O)c3ccc(C(C)(C)C)cc3)c2-c2ccc(C(C)C)cc2)nc1 | 1.2 | 
26 | COc1cccc(-c2c(NS(=O)(=O)c3ccc(C(C)(C)C)cc3)ncnc2OCCOc2ncc(SC)cn2)c1 | 0.028 | 
27 | COc1ccccc1Sc1c(NS(=O)(=O)c2ccc(C(C)(C)C)cc2)ncnc1OCCOc1ncc(Br)cn1 | 0.018 | 
28 | Cc1ccc(-c2c(NS(=O)(=O)c3ccc(-c4ccccn4)s3)ncnc2OCCOc2ncc(Br)cn2)cc1 | 3.4 | 
29 | CSc1cnc(OCCOc2ncnc(NS(=O)(=O)c3ccc(C(C)(C)C)cc3)c2-c2ccc(C)cc2)nc1 [listing 1 of 2 here] | < 0.001 | 
30 | Cc1ccc(-c2c(NS(=O)(=O)c3ccc(C(C)(C)C)cc3)ncnc2OCCOc2ncc(-c3ccco3)cn2)cc1 [listing 1 of 2 here] | < 0.001 | 
31 | Cc1ccc(-c2c(NS(=O)(=O)c3ccc(I)cc3)ncnc2OCCOc2ncc(Br)cn2)cc1 | 1 | 
32 | CSc1cnc(OCCOc2ncnc(NS(=O)(=O)c3ccc(C(C)(C)C)cc3)c2-c2ccc3ccccc3c2)nc1 | 0.29 | 
33 | COc1cccc(Oc2c(NS(=O)(=O)c3ccc(C(C)(C)C)cc3)ncnc2OCCOc2nccc(OC)n2)c1 | > 100 | 
34 | Cc1ccc(-c2c(NS(=O)(=O)c3ccc(C(C)(C)C)cc3)ncnc2OCCOc2ncc(-c3ccco3)cn2)cc1 [listing 2 of 2 here] |  | 7
35 | COc1ccc(-c2c(NS(=O)(=O)c3ccc(C(C)(C)C)cc3)ncnc2OCCOc2ncc(SC)cn2)cc1OC | 0.0085 | 
36 | COc1cccc(Oc2c(NS(=O)(=O)c3ccc(C(C)(C)C)cc3)ncnc2OCCOc2nccc3ccccc23)c1 | > 100 | 
37 | Cc1ccc(-c2c(NS(=O)(=O)c3ccc(C(C)(C)C)cc3)ncnc2OCCOc2ncc(Cl)cn2)cc1 [listing 1 of 2 here] |  | 28
38 | Cc1ccc(-c2c(NS(=O)(=O)c3ccc(C(C)(C)C)cc3)ncnc2OCCOc2ncc(-c3ccccn3)cn2)cc1 | 0.036 | 
39 | Cc1ccc(-c2c(NS(=O)(=O)c3cccc4ccccc34)ncnc2OCCOc2ncc(Br)cn2)cc1 | 22 | 
40 | Cc1ccc(-c2c(NS(=O)(=O)c3ccc(C(C)C)cc3)ncnc2OCCOc2ncc(Br)cn2)cc1 | 0.16 | 
41 | CSc1cnc(OCCOc2ncnc(NS(=O)(=O)c3ccc(C(C)(C)C)cc3)c2-c2ccc(C)cc2)nc1 [listing 2 of 2 here] |  | 220
42 | COc1cccc(Oc2c(NS(=O)(=O)c3ccc(C(C)(C)C)cc3)ncnc2OCCOCc2ccccc2)c1 | 170 | 
43 | Cc1ccc(-c2c(NS(=O)(=O)c3ccc(C(C)(C)C)cc3)ncnc2OCCOc2ncccn2)cc1 | 0.11 | 
44 | Cc1ccc(-c2c(NS(=O)(=O)c3ccc(C(C)(C)C)cc3)ncnc2OCCOc2ncc(Cl)cn2)cc1 [listing 2 of 2 here] | < 0.001 | 

Row | SMILES | IC50 (Endothelin-1 receptor) [nM] | IC50 [1] [nM]
45 | CCC(C)(C)c1ccc(S(=O)(=O)Nc2ncnc(OCCOc3ncc(Br)cn3)c2-c2ccc(C)cc2)cc1 | < 0.001 | 
46 | COc1cccc(Oc2c(NS(=O)(=O)c3ccc(C(C)(C)C)cc3)ncnc2OCCOc2ccncn2)c1 | 1.2 | 
47 | Cc1ccc(-c2c(NS(=O)(=O)c3ccc(C(C)(C)C)cc3)ncnc2OCCO)cc1 | > 100 | 
48 | COc1cccc(Oc2c(NS(=O)(=O)c3ccc(C(C)(C)C)cc3)ncnc2OCCOc2cnccn2)c1 | 24.5 | 
49 | COc1ccc(-c2c(NS(=O)(=O)c3ccc(C(C)(C)C)cc3)ncnc2OCCOc2ncc(SC)cn2)cc1 | < 0.001 | 
50 | CSc1cnc(OCCOc2ncnc(NS(=O)(=O)c3ccc(C(C)(C)C)cc3)c2-c2ccc3c(c2)OCO3)nc1 | 0.0011 | 
51 | COc1cccc(Oc2c(NS(=O)(=O)c3ccc(C(C)(C)C)cc3)ncnc2SCCOc2ncccn2)c1 | 25.8 | 
52 | COc1cccc(Oc2c(NS(=O)(=O)c3ccc(C(C)(C)C)cc3)ncnc2OCCOc2ccc3ccccc3n2)c1 | 15.2 | 
53 | Cc1ccc(-c2c(NS(=O)(=O)c3ccc(C(C)(C)C)cc3)ncnc2OCCOc2ncc(-c3ccsc3)cn2)cc1 | < 0.001 | 
54 | COc1cccc(Oc2c(NS(=O)(=O)c3ccc(C(C)(C)C)cc3)ncnc2OCCOc2nccs2)c1 | 12 | 
55 | CCc1ccc(-c2c(NS(=O)(=O)c3ccc(C(C)(C)C)cc3)ncnc2OCCOc2ncc(SC)cn2)cc1 | 0.013 | 
56 | Cc1ccc(-c2c(NS(=O)(=O)c3ccc(Br)cc3)ncnc2OCCOc2ncc(Br)cn2)cc1 | 2.8 | 
57 | Cc1ccc(-c2c(NS(=O)(=O)c3ccc(C(C)(C)C)cc3)ncnc2OCCOc2ncc(-c3cccs3)cn2)cc1 [listing 1 of 2 here] | < 0.001 | 
58 | COc1cccc(Oc2c(NS(=O)(=O)c3ccc(C(C)(C)C)cc3)ncnc2OCCCc2ncccn2)c1 | > 100 | 
59 | Cc1ccc(-c2c(NS(=O)(=O)c3ccc(C(C)(C)C)cc3)ncnc2OCCOc2ncc(-c3cccs3)cn2)cc1 [listing 2 of 2 here] |  | 3.8
60 | COc1cnc(OCCOc2ncnc(NS(=O)(=O)c3ccc(C(C)(C)C)cc3)c2-c2ccc(C)cc2)nc1 [listing 2 of 2 here] |  | 240
61 | Cc1ccc(-c2c(NS(=O)(=O)c3ccc(C(C)(C)C)cc3)ncnc2OCCOc2ncc(Br)cn2)cc1 [listing 2 of 2 here] |  | 38
62 | CSc1cnc(OCCOc2ncnc(NS(=O)(=O)c3ccc(C(C)(C)C)cc3)c2-c2ccc(Cl)cc2)nc1 | < 0.001 | 
63 | CSc1cnc(OCCOc2ncnc(NS(=O)(=O)c3ccc(C(C)(C)C)cc3)c2-c2ccncc2)nc1 | 9.9 | 
64 | COc1cccc(Oc2c(NS(=O)(=O)c3ccc(C(C)(C)C)cc3)ncnc2OCCCOc2ncc(C)cn2)c1 | 93.5 | 
65 | CSc1cnc(OCCOc2ncnc(NS(=O)(=O)c3ccc(C(C)(C)C)cc3)c2-c2cccs2)nc1 | 0.89 | 
66 | COc1cccc(Oc2c(NCCOc3ncccn3)ncnc2NS(=O)(=O)c2ccc(C(C)(C)C)cc2)c1 | 6.2 | 
